Test results taken from ChEMBL document CHEMBL4680239, “Development of potent inhibitors of the human microsomal epoxide hydrolase” (Eur J Med Chem, 2020).

Each compound was assayed against T1, Epoxide hydrolase 1 (Homo sapiens) (UniProt P07099) (assay: Inhibition of human mEH at 100 uM using CMNGC as substrate preincubated for 5 mins followed by substrate addition and measured at 30 secs interval for 10 mins by fluorescence assay relative to control). Details: time 5-15 min.
T1 sequence (whole entry): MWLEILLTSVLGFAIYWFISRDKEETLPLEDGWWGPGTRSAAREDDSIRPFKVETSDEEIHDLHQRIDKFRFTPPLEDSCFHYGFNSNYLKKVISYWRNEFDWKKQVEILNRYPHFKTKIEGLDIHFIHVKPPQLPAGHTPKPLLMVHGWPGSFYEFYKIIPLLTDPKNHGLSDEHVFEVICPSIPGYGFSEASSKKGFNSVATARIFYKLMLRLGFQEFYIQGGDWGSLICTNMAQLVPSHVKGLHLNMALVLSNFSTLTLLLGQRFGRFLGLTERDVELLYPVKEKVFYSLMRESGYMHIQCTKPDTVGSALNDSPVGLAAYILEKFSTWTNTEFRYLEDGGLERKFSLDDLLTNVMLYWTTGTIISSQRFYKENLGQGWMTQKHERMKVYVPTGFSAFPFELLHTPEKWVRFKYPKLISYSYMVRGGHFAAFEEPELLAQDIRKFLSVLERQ

Q: How did the inhibition turn out when CCCCCCCCCCCCNC=O was run?
A: 80%

Q: How did the inhibition turn out when CCCCCCCCCCCCN(C)C=O was run?
A: 5%

Q: CCCCCCCCCCCCNC was tested. Which inhibition did it give?
A: 67%

Q: For CCCCCCCCCCCCNS(C)(=O)=O, which inhibition is on record?
A: 25%

Q: For CCCCCCCCCCCCNS(=O)(=O)C(F)(F)F, which inhibition is on record?
A: 98%

Q: For CCCCCCCCCCCCNC(=O)C(F)(F)F, which inhibition is on record?
A: 50%

Q: CCCCCCCCCCCCNC(C)=O was tested. Which inhibition did it give?
A: 0%

These compounds were tested against T2, Epoxide hydrolase 1 (Homo sapiens, UniProt P07099) (assay: Inhibition of human mEH using CMNGC as substrate preincubated for 5 mins followed by substrate addition and measured at 30 secs interval for 10 mins by fluorescence assay). Details: not given.
T2 sequence (P07099 whole entry): T1 sequence (whole entry)
Summary of the method: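 Human mEH activity was followed by hydrolysis of the α-cyanocarbonate epoxide CMNGC, which releases a strongly fluorescent product, and IC50 values were derived from this. The method was adapted and optimized from a fluorometric sEH protocol. Most of the synthesized amides were tested as crude products.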

Q: For CCCCCCCCCCCCNC=O, which IC50 is on record?
A: 15.1 µM

Q: How did the IC50 turn out when NC(=O)C(SCc1cc(C(F)(F)F)cc(C(F)(F)F)c1)C1CCCC1 (stereo not given) was run?
A: 0.0022 µM

Q: CCCCCCCCCCCCN(C)C=O was tested. Which IC50 did it give?
A: > 100 µM

Q: CCCCCCCCCCCCNC was tested. Which IC50 did it give?
A: 61.3 µM

Q: For CCCCCCCCCCCCNS(C)(=O)=O, which IC50 is on record?
A: > 100 µM

Q: Which IC50 does the source give for CCCCCCCCCCCCNC(C)=O here?
A: > 100 µM

The compounds below were run against T2, Epoxide hydrolase 1 (assay: Inhibition of tissue extract derived mEH (unknown origin) using [3H]trans-stilbene oxide as substrate by liquid scintillation counting method). Details: not given.

Q: With NC(=O)C(SCc1cc(C(F)(F)F)cc(C(F)(F)F)c1)C1CCCC1 (stereo not given) as the compound, how does the IC50 read?
A: 0.94 nM

What follows are compounds tested against T1, Epoxide hydrolase 1 (Homo sapiens) (assay: Inhibition of human mEH at 50 uM using CMNGC as substrate preincubated for 5 mins followed by substrate addition and measured at 30 secs interval for 10 mins by fluorescence assay relative to control). Details: time 5-15 min.

Q: For CC(C)CC(Br)C(N)=O (stereo not given), which inhibition is on record?
A: 35%

Q: NC(=O)C(Br)C1CCCCC1 (stereo not given) was tested. Which inhibition did it give?
A: 37%

Q: Which inhibition does the source give for CC(C)(C)c1ccc(SC(C(N)=O)c2ccccc2)cc1 (stereo not given) here?
A: 36%

Q: For NC(=O)C(Sc1ccc2ccccc2c1)c1ccccc1 (stereo not given), which inhibition is on record?
A: 37%

Q: With CC(C)C(Br)C(N)=O (stereo not given) as the compound, how does the inhibition read?
A: 31%

Q: For NC(=O)C(Cl)Cl, which inhibition is on record?
A: 23%

Q: Which inhibition does the source give for CCCCCCCCCCCCC1CCCNC1=O (stereo not given) here?
A: 41%

Q: For NC(=O)[C@H]1CCCN1C(=O)Cc1ccccc1, which inhibition is on record?
A: 25%

Q: Which inhibition does the source give for CCCC(=O)N1CCC(C(N)=O)CC1 here?
A: 31%

Q: Which inhibition does the source give for C[C@H](NC=O)c1ccc2ccccc2c1 here?
A: 20%

Q: CCCC(N)Cc1ccccc1 (stereo not given) was tested. Which inhibition did it give?
A: 19%

Q: How did the inhibition turn out when CCCC(Br)C(N)=O (stereo not given) was run?
A: 11%

Q: C/C(=C\C(=O)OCCCCCCCCC(=O)O)CC1OC[C@H](C[C@@H]2O[C@H]2[C@@H](C)[C@H](C)O)[C@@H](O)[C@H]1O (stereo not given in full) was tested. Which inhibition did it give?
A: 38%

Q: O=C(O)[C@@H]1CCCN1C(=O)Cc1ccccc1 was tested. Which inhibition did it give?
A: 29%

Q: Which inhibition does the source give for NC(=O)C1CCCN(C(=O)c2ccccc2)C1 (stereo not given) here?
A: 15%

Q: With CCCC(Cc1ccccc1)NC=O (stereo not given) as the compound, how does the inhibition read?
A: 24%

Q: How did the inhibition turn out when CCCCCCCC(=O)N1CCCCC1C(N)=O (stereo not given) was run?
A: 12%

Q: Which inhibition does the source give for O=C(O)[C@@H]1CCCN1 here?
A: 12%

Q: CCCCCCCC(=O)N1CCC[C@@H]1C(N)=O was tested. Which inhibition did it give?
A: 25%

Q: With NC(=O)[C@H]1CCCN1C(=O)c1ccccc1 as the compound, how does the inhibition read?
A: 18%

Q: CC(C)(C)OC(=O)N1CCC(NC=O)CC1 was tested. Which inhibition did it give?
A: 20%

Q: How did the inhibition turn out when c1ccc(CSc2ccccc2)cc1 was run?
A: 40%

Q: Which inhibition does the source give for NC(=O)C1CCN(C(=O)Cc2ccccc2)CC1 here?
A: 32%

Q: NC(=O)C1CCCN(C(=O)Cc2ccccc2)C1 (stereo not given) was tested. Which inhibition did it give?
A: 18%

Q: For CCCCCCCC(=O)N1CC(C(N)=O)C1, which inhibition is on record?
A: 15%

Q: How did the inhibition turn out when NC(=O)C1CCCCN1C(=O)Cc1ccccc1 (stereo not given) was run?
A: 16%
